Article PMC6843717 (ACS Omega, 2019)
Where “and” joins values, the source holds several entries; their conditions need not be identical. Equal entries are not always repeated. Marks after values point to notes of the source that are not given here. One block for each molecule: values may come before it.

Experiments:
[1] = cited from earlier work
[2] = Plasma pharmacokinetics after single IP or PO dose; format: in vivo, Balb/c mice
How it was run: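 Female BALB/c mice, 4–5 weeks old, acclimated 1 week. Single 10 mg/kg dose (0.1 mL in 12.5% ethanol/12.5% cremophor/75% PBS, pH 7.4), IP or oral gavage. Five mice per time point (0.08–12 h) bled by cardiac puncture into citrate. Plasma protein-precipitated and analysed by SFC-MS/MS (ESI+, m/z 339.1→179.9). λz by terminal log-linear regression; relative bioavailability PO vs IP.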

[3] = Tissue distribution after single IP or PO dose; format: in vivo, BALB/c mice; conditions: for MRT inf / Vd/F / concentration at 30 min / half-life / k el / tissue uptake / Tmax: 10 mg/kg; for Tmax / AUC0–t / Cl/F: mean ± SEM
How it was run: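 Same single 10 mg/kg IP or PO dosing in female BALB/c mice. Liver, heart, spleen, kidneys and lungs taken at 0.17, 0.5, 1 and 3 h (n = 5), saline-flushed and snap-frozen. Tissue homogenized 1:4 w/v in pH 7.4 saline, liquid–liquid extracted with internal standard, quantified by SFC-MS/MS. Localization index = tissue %ID/g over plasma %ID/mL; mean ± SEM.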

[4] = MBQ-167 distribution in mouse mammary tumors; format: in vivo, SCID mice; conditions: 2.5 mg/kg BW 24 h prior to sacrifice, 3-month multiple low-dose regimen
How it was run: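 Female SCID mice, 4 weeks old, received 2 × 10^6 GFP-tagged MDA-MB-468 cells into the mammary fat pad. After 1 week, vehicle or 2.5 mg/kg ip was given three times weekly for 3 months. Twenty-four hours after the last dose, five mice per arm got 10 mg/kg 30 min before sacrifice. Tumours were saline-flushed, snap-frozen, homogenized, extracted and quantified by SFC-MS/MS (n = 5).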

[5] = Stability of MBQ-167 in mouse plasma; format: physicochemical; conditions: for postpreparative stability RE%: 8 h; for short term stability RE%: 4 h at benchtop; for freeze–thaw stability RE% / long term stability RE%: −80 °C; for freeze–thaw stability RE%: 3 cycles 24 h
How it was run: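 Spiked mouse plasma QCs (calibration 1.5–1000 ng/mL) quantified by SFC-MS/MS after protein precipitation; RE% against nominal. Short-term: 2.5 and 950 ng/mL, 4 h at room temperature. Postpreparative: three QC levels (2.5, 450, 950 ng/mL) held at 4 °C. Long-term: −80 °C for 15 and 134 days. Freeze–thaw: three 24 h cycles at −80 °C.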

[6] = Stability of MBQ-167 in mouse liver; format: physicochemical; conditions: for postpreparative stability RE% / short term stability RE% / freeze–thaw stability RE% / long term stability RE%: liver; for postpreparative stability RE%: 8 h; for short term stability RE%: 3 h in an ice bucket; for freeze–thaw stability RE% / long term stability RE%: −80 °C; for freeze–thaw stability RE%: 3 cycles 24 h; for long term stability RE%: 90 days
How it was run: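 Spiked mouse tissue QCs (calibration 10–1000 ng/mL) quantified by SFC-MS/MS; RE% against nominal. Short-term: 15 and 950 ng/mL, 3 h in an ice bucket. Postpreparative: 15, 450 and 950 ng/mL, 8 h at 4 °C. Long-term: −80 °C for 90 days. Freeze–thaw: three 24 h cycles at −80 °C.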

Cdc42 = conditions: read-out: IC50 for Cdc42 activation; cited from earlier work
[7] = tested on: HER2-type mammary fat pad tumor; conditions: 10 mg/kg BW; immunocompromised mice; cited from earlier work
[8] = female, BALB/c, mouse, plasma, ip, 10 mg/kg
[9] = female, BALB/c, mouse, plasma, po, 10 mg/kg
[10] = plasma, intraperitoneal 10 mg/kg, mean ± SEM
[11] = female, BALB/c, mouse, heart, ip
[12] = female, BALB/c, mouse, heart, po
[13] = female, BALB/c, mouse, kidneys, ip
[14] = female, BALB/c, mouse, kidneys, po
[15] = female, BALB/c, mouse, liver, ip
[16] = female, BALB/c, mouse, liver, po
[17] = female, BALB/c, mouse, lungs, ip
[18] = female, BALB/c, mouse, lungs, po
[19] = female, BALB/c, mouse, spleen, ip
[20] = female, BALB/c, mouse, spleen, po

Compound: O=c1cc(CN2CCOCC2)occ1OCCCCCSc1ccnc2cc(C(F)(F)F)ccc12 [EHT1864]
T1/2 ([1]; Rac inhibitor, plasma): 1.65 h

Compound: CCn1c2ccccc2c2cc(Nc3ccnc(NCCCN4CCOCC4)n3)ccc21 [EHop-016]
bioavailability (F) ([1]; reported for other anticancer drugs): 40%

detection of MBQ-167 in tumor [4]: not detected
stability in plasma (±15% RSD, RE) ([5]; incubation at ambient temperature for four hours): stable
freeze–thaw stability ([5]; plasma, three freeze–thaw cycles lasting 24 h): stable
stability in tissues ([6]; incubation in an ice bucket for 3 h): stable
freeze–thaw stability ([6]; tissues, three freeze–thaw cycles lasting 24 h): stable
Compound: CCn1c2ccccc2c2cc(-n3nncc3-c3ccccc3)ccc21 [MBQ-167]
